The source of these data is ChEMBL document CHEMBL1781963, “Discovery of novel hepatoselective HMG-CoA reductase inhibitors for treating hypercholesterolemia: a bench-to-bedside case study on tissue selective drug distribution” (Bioorg Med Chem Lett, 2011).

Series [1] is described as follows: Cmax in human plasma at 10 mg administered qd for 14 days. The format is ADME, organism-based. The arrangement: dose 10 mg.
Series [2] relates to Homo sapiens. The series is described as follows: Inhibition of HMG-CoA reductase in human assessed as decrease in AUC (0 to 24 hrs) of mevalonate level in plasma at 320 mg administered as single dose relative to control. The following applies: in vivo. Format: organism-based.
Series [3] relates to Plasma. As to the kind of experiment: fAUC (0 to infinity) in human plasma at 120 mg administered as single dose. Format: ADME, cell-free. A digest of the protocol:
(§1)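 Phase 1 single ascending oral dose in healthy volunteers, with N per dose group. Total plasma Cmax and AUC(0-∞) were measured. Free-drug exposures were derived from these using plasma protein binding (human plasma fu measured at 0.5 μg/mL).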

For series [4], the system named is Homo sapiens. The series is described as follows: Inhibition of HMG-CoA reductase in human assessed as decrease in AUC (0 to 72 hrs) of mevalonate level in plasma at 3 mg administered as single dose relative to control. Format: functional.
A further series deals with Hepatocyte. The series is described as follows: Inhibition of cholesterol synthesis in rat hepatocytes assessed as reduction of [14C]-cholesterol level using [14C]-acetic acid preincubated for 4 hrs before addition of [14C]-acetic acid by liquid scintillation counting. Format: functional, cell-based. In outline:
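Cholesterol synthesis inhibition measured in rat hepatocytes and rat myocyte cell line, giving IC50 for each. Mean ± SEM of n ≥ 2 independent determinations.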

Series [5] in a line: Cmax in human plasma at 240 mg administered as single dose. Format: ADME, organism-based. Also on record: dose 240 mg. In outline: (§2)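 Phase 1 single ascending oral dose in healthy volunteers, about 5–6 subjects per dose. Total plasma drug Cmax and AUC(0-∞) were measured. Free-drug exposures were derived using plasma protein binding.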
Series [6] deals with Plasma. As to the kind of experiment: fCmax in human plasma at 240 mg administered as single dose. The format is ADME, cell-free. In outline: as §1
Series [7] deals with Homo sapiens. As to the kind of experiment: Inhibition of HMG-CoA reductase in human assessed as decrease in AUC (0 to 72 hrs) of mevalonate level in plasma at 320 mg administered as single dose relative to control. Format: functional.
Series [8] is described as follows: Cmax in human plasma at 3 mg administered as single dose. The format is ADME, organism-based. Also on record: dose 3 mg. In outline: as §2
A short description of series [9]: AUC (0 to infinity) in human plasma at 120 mg administered as single dose. The arrangement: dose 120 mg, time infinity. The format is ADME, cell-free. A digest of the protocol:
as §2

In series [10] the test system is Plasma. The series is described as follows: fCmax in human plasma at 120 mg administered as single dose. The format is ADME, cell-free. A digest of the protocol:
as §1

A short description of series [11]: AUC (0 to infinity) in human plasma at 10 mg administered as single dose. Format: ADME, cell-free. Also on record: dose 10 mg, time infinity. A digest of the protocol: as §2
Series [12] concerns Plasma. As to the kind of experiment: fCmax in human plasma at 3 mg administered as single dose. Format: ADME, cell-free. In outline: as §1
For series [13], the system named is Homo sapiens. The series is described as follows: Inhibition of HMG-CoA reductase in human assessed as decrease in AUC (0 to 72 hrs) of mevalonate level in plasma at 240 mg administered as single dose relative to control. Format: functional.
For the next series, the system named is Rattus norvegicus. As to the kind of experiment: Inhibition of HMG-CoA reductase in Sprague-Dawley rat assessed as reduction of mevalonate level in plasma at 10 mg/kg, po administered as single dose after 24 hrs relative to control. The format is functional.
Series [14] can be described thus: Cmax in human plasma at 120 mg administered as single dose. The format is ADME, organism-based. Also on record: dose 120 mg. In outline:
as §2

Series [15] is described as follows: AUC (0 to infinity) in human plasma at 240 mg administered as single dose. Also on record: dose 240 mg, time infinity. Format: ADME, cell-free. A digest of the protocol:
as §2

For series [16], the system named is Homo sapiens. As to the kind of experiment: Inhibition of HMG-CoA reductase in human assessed as decrease in AUC (0 to 24 hrs) of mevalonate level in plasma at 5 mg administered as single dose relative to control. Format: functional.
The subject of series [17] is Homo sapiens. The series is described as follows: Inhibition of HMG-CoA reductase in human assessed as decrease in AUC (0 to 72 hrs) of mevalonate level in plasma at 20 mg administered as single dose relative to control. Format: functional.
Series [18] can be described thus: Terminal half life in human plasma at 5 mg administered as single dose. The format is ADME, cell-free. Particulars: read-out: beta t1/2 (converted).
The test system of series [19] is Plasma. The series is described as follows: fAUC (0 to infinity) in human plasma at 80 mg administered as single dose. The format is ADME, cell-free. A digest of the protocol: as §1
Series [20] in a line: Terminal half life in human plasma at 1 mg administered as single dose. Format: ADME, cell-free. The following applies: read-out: beta t1/2 (converted).
Another series has as its system Liver. As to the kind of experiment: Ratio of fAUC (0 to 24 hrs) in liver to plasma in Sprague-Dawley rat at 25 mg/kg, po. The arrangement: dose 25 mg/kg, route oral. The format is ADME, organism-based. Particulars: other tissue. A digest of the protocol: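 Sprague-Dawley rats given a single oral dose (10 or 25 mg/kg). Free drug measured in liver and plasma at 0, 0.5, 1, 2, 3, 4, 7 and 24 h, n = 3/time point.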

Series [21] in a line: Terminal half life in human plasma at 80 mg administered as single dose. The format is ADME, cell-free. The following applies: read-out: beta t1/2 (converted).

Take `CC(C)c1nc(N(C)S(C)(=O)=O)nc(-c2ccc(F)cc2)c1/C=C/[C@@H](O)C[C@@H](O)CC(=O)O` [ROSUVASTATIN]: the Cmax (as a rule, the peak of the concentration-time curve) in [1] came to 4.58 ng/mL.
As for `O=C([O-])C[C@H](O)C[C@H](O)CCn1c(-c2ccc(F)cc2)nc(C(=O)NCc2cccc(F)c2)c1C1CC1.[Na+]`, the “inhibition (INH)” value in the series with Homo sapiens [2] is given as -61%; in the series with Homo sapiens [4], -10%; in the series with Homo sapiens [7], -28%; with Homo sapiens [13], -30%. The fAUC in the series on Plasma [3] was determined as 3.63 ng·h/mL. In addition, in the series with Hepatocyte, the IC50 – broadly, the concentration at which inhibition is half-maximal – is 0.1 nM. In addition, the Cmax in series [5] is 9.27 ng/mL; in series [8], 0.0552 ng/mL; in series [14] it was 3.31 ng/mL. The fCmax with Plasma [6] came out at 2.69 ng/mL; with Plasma [10], 0.96 ng/mL; in the series with Plasma [12], 0.016 ng/mL. For the same compound, the AUC(0-inf) – broadly, total exposure, with the tail of the curve extrapolated – in series [9] was determined as 12.5 ng·h/mL; in series [11], 2.71 ng·h/mL; in series [15] it was 27.2 ng·h/mL. The inhibition in vivo – broadly, the percentage by which the read-out fell short of the control – at 10 mg/kg with Rattus norvegicus was 47%.
As for `Cc1ccc(CNC(=O)c2nn(-c3ccc(F)cc3)c(CC[C@@H](O)C[C@@H](O)CC(=O)O)c2C(C)C)cc1`, the “inhibition (INH)” value is -13% in the series on Homo sapiens [16] and -17% with Homo sapiens [17]. In addition, the half-life in series [18] was 4.54 h; in [20], 2.55 h; in series [21], 6.28 h. Further, the fAUC with Plasma [19] was found to be 602 ng·h/mL. Besides, the Ratio in the series on Liver was 128.
